Active and inactive are the calls of the source. The calls are words filed in the database; no cut-off is given here.
Key:
HUVEC [1] = experiment: Antiangiogenic activity against VEGF-induced HUVEC assessed as tube area at 100 uM after 11 days by BCIP/NBT visualization assay; type: functional, Homo sapiens
In short: (§1)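 HUVECs co-cultured with fibroblasts (angiogenesis kit) grown with test drug at 30 or 100 μM plus VEGF-A 10 ng/ml for 11 days. Fixed in 70% ethanol, then mouse anti-human CD31 (1:4000, 1 h, 37 °C) and AP-conjugated goat anti-mouse IgG (1:500, 1 h, 37 °C), developed with BCIP/NBT. Mean ± S.E.M.; VEGF n = 9, VEGF + compound n = 3; Dunnett's test versus VEGF.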

MCF7 = experiment: Cytotoxicity against human MCF7 cells assessed as cell viability at 100 ug/ml after 72 hrs by MTT assay; type: functional; conditions: MCF7, 72 h, read-out: Activity
KB = experiment: Cytotoxicity against human KB cells assessed as cell viability at 100 ug/ml after 72 hrs by MTT assay; type: functional; conditions: read-out: Activity
[2] = Cytotoxicity against human HS-Sultan cells assessed as cell viability at 100 ug/ml after 72 hrs by MTT assay; type: functional; conditions: read-out: Activity
[3] = Stability assessed as half life at pH 8.78; type: physicochemical; conditions: buffer
[4] = Stability assessed as half life at pH 7.23; type: physicochemical; conditions: buffer
[5] = Stability assessed as half life at pH 6.24; type: physicochemical; conditions: buffer
IM-9 = experiment: Cytotoxicity against human IM9 cells assessed as cell viability at 100 ug/ml after 72 hrs by MTT assay; type: functional; conditions: IM-9, 72 h, read-out: Activity
HUVEC [6] = experiment: Antiangiogenic activity against VEGF-induced HUVEC assessed as tube path at 100 uM after 11 days after 11 days by BCIP/NBT visualization assay; type: functional, cell-based; conditions: Homo sapiens; in short: as §1
HUVEC [7] = experiment: Antiangiogenic activity against VEGF-induced HUVEC assessed as tube length at 100 uM after 11 days after 11 days by BCIP/NBT visualization assay; type: functional, cell-based; conditions: Homo sapiens; in short: as §1
HUVEC [8] = experiment: Antiangiogenic activity against VEGF-induced HUVEC assessed as tube joint at 100 uM after 11 days after 11 days by BCIP/NBT visualization assay; type: functional, cell-based; conditions: Homo sapiens; in short: as §1

| half-life [3] | half-life [4] | half-life [5] | Compound | Activity (HUVEC [1]) | viability at 100 µg/mL (MCF7) | viability at 100 µg/mL (KB) | viability at 100 µg/mL [2] | viability at 100 µg/mL (IM-9) | Activity (HUVEC [6]) | Activity (HUVEC [7]) | Activity (HUVEC [8]) |
| --- | --- | --- | --- | --- | --- | --- | --- | --- | --- | --- | --- |
| 156 min | 306 min | 1670 min | O=C1CC[C@H](N2C(=O)c3ccccc3C2=O)C(=O)N1 | <60% | 81.3% | 95.6% | 88.6% | 93.5% | – | – | – |
| – | – | – | O=C1CCC(N2C(=O)c3ccccc3C2=O)C(=O)N1 (racemic) [THALIDOMIDE] | <60% | 86.5% | 92.2% | 85.9% | 107% | inactive | inactive | inactive |
| – | – | – | O=C1CC[C@@H](N2C(=O)c3ccccc3C2=O)C(=O)N1 | >70% | 89.8% | 96.9% | 75.6% | 87.1% | inactive | inactive | inactive |
